From ChEMBL document CHEMBL3112586, “Synthesis of neolignans as microtubule stabilisers” (Bioorg Med Chem, 2014)
Active and inactive are the calls of the source. No cut-off for these calls is given here.

How the values were obtained:
Tubulin (Homo sapiens) = Tubulin (Homo sapiens) (UniProt P68371+Q9H4B7+P0DPH7+P68366+Q13509+Q71U36+P04350+Q3ZCM7+P07437+P68363+Q9BQE3+Q6PEY2+Q13885+Q9BVA1+Q9BUF5); test: Induction of tubulin polymerization (unknown origin) at 10 to 40 uM measured every min for 1 hr; assay type: protein-complex assay
How it was run: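 Tubulin 3 mg/mL in 80 mM PIPES pH 6.9, 2 mM MgCl2, 0.5 mM EGTA, 1 mM GTP, 15% glycerol at 37 °C with test compounds at varied concentrations; turbidity at 340 nm read every min for 1 h; podophyllotoxin inhibitor and paclitaxel stabiliser references, DMSO negative control.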

MDA-MB-231 [1] = test: Cytotoxicity against human MDA-MB-231 cells after 48 to 72 hrs by MTT assay; assay type: functional, cell-based
How it was run: (§1)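 Cells in DMEM, 10% FBS, 37 °C, 5% CO2, plated and incubated 24 h; compounds diluted in phenol-red-free DMEM with 0.5% FBS, vehicle control; after exposure, MTT (5 mg/mL stock) added 3 h, formazan dissolved in DMSO, absorbance 570 nm; IC50 derived; podophyllotoxin and tamoxifen positive controls.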

HEK293 = test: Cytotoxicity against human HEK293 cells after 24 hrs by MTT assay; assay type: cell-based; details: HEK293, 24 h; how it was run: as §1
MDA-MB-231 [2] = test: Cytotoxicity against human MDA-MB-231 cells after 72 hrs by MTT assay; assay type: functional, cell-based; details: MDA-MB-231, 72 h; how it was run: as §1
Mus musculus [3] = test: Toxicity in Swiss albino mouse assessed as change in basophil count at 5 to 1000 mg/kg, po relative to control; assay type: organism-based; design: dose 5-1000 mg/kg, route oral; details: in vivo
Homo sapiens = species on record: Homo sapiens; test: Induction of microtubule stabilization (unknown origin) at 4 to 20 uM
[4] = Toxicity in po dosed Swiss albino mouse; assay type: organism-based; details: in vivo
How it was run: (§2)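 Acute oral toxicity per OECD guideline 423. Mice of 20–25 g, 3 male and 3 female per group (n = 6), acclimatised 7 days. Single oral dose of 5, 50, 300 or 1000 mg/kg in DMSO suspended in 0.7% carboxymethyl cellulose; controls got vehicle only. Mortality and clinical signs checked hourly on the dosing day, then daily. On day 7: body weight, haematology, serum biochemistry, necropsy and organ weights.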

Mus musculus [5] = test: Toxicity in Swiss albino mouse assessed as absolute brain weight at 5 to 1000 mg/kg, po relative to control; assay type: organism-based; design: dose 5-1000 mg/kg, route oral; details: in vivo
Mus musculus [6] = test: Toxicity in Swiss albino mouse assessed as relative kidney weight at 5 to 1000 mg/kg, po relative to control; assay type: organism-based; design: dose 5-1000 mg/kg, route oral; details: in vivo
How it was run: (§3)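 One oral dose (5–1000 mg/kg; DMSO then 0.7% carboxymethyl cellulose vehicle; controls vehicle-only) was given to groups of 6 mice (3 male, 3 female). On day 7 the animals were sacrificed and necropsied for gross pathology. Absolute and relative weights of vital organs were recorded and compared with control.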

Mus musculus [7] = test: Toxicity in Swiss albino mouse assessed as relative liver weight at 5 to 1000 mg/kg, po relative to control; assay type: organism-based; design: dose 5-1000 mg/kg, route oral; details: in vivo; how it was run: as §3
Mus musculus [8] = test: Toxicity in Swiss albino mouse assessed as mortality up to 1000 mg/kg, po; assay type: organism-based; design: dose 1000 mg/kg, route oral; details: in vivo; how it was run: as §2
Mus musculus [9] = test: Toxicity in Swiss albino mouse assessed as change in serum protein level at 50 mg/kg, po (reference value: 1.11 +/- 0.14 mg/ml); assay type: organism-based; design: dose 50 mg/kg, route oral; details: in vivo
Mus musculus [10] = test: Toxicity in Swiss albino mouse assessed as change in triglyceride level at 1000 mg/kg, po (reference value: 121.45 +/- 24.02 mg/dL); assay type: organism-based; design: dose 1000 mg/kg, route oral; details: in vivo
Mus musculus [11] = test: Toxicity in Swiss albino mouse assessed as change in triglyceride level at 300 mg/kg, po (reference value: 121.45 +/- 24.02 mg/dL); assay type: organism-based; design: dose 300 mg/kg, route oral; details: in vivo
Mus musculus [12] = test: Toxicity in Swiss albino mouse assessed as change in triglyceride level at 50 mg/kg, po (reference value: 121.45 +/- 24.02 mg/dL); assay type: organism-based; design: dose 50 mg/kg, route oral; details: in vivo
Mus musculus [13] = test: Toxicity in Swiss albino mouse assessed as change in albumin level at 1000 mg/kg, po (reference value: 3.35 +/- 0.51 g/dL); assay type: organism-based; design: dose 1000 mg/kg, route oral; details: in vivo
Mus musculus [14] = test: Toxicity in Swiss albino mouse assessed as change in albumin level at 300 mg/kg, po (reference value: 3.35 +/- 0.51 g/dL); assay type: organism-based; design: dose 300 mg/kg, route oral; details: in vivo
Mus musculus [15] = test: Toxicity in Swiss albino mouse assessed as change in SGPT level at 50 mg/kg, po (reference value: 12.28 +/- 3.73 U/L); assay type: organism-based; design: dose 50 mg/kg, route oral; details: in vivo
Mus musculus [16] = test: Toxicity in Swiss albino mouse assessed as change in ALKP level at 1000 mg/kg, po (reference value: 218.67 +/- 12.43 U/L); assay type: organism-based; design: dose 1000 mg/kg, route oral; details: in vivo
Mus musculus [17] = test: Toxicity in Swiss albino mouse assessed as change in WBC count at 300 mg/kg, po (reference value: 14.2 +/- 7.49 X 10^3/mm'3); assay type: organism-based; design: dose 300 mg/kg, route oral; details: in vivo
Mus musculus [18] = test: Toxicity in Swiss albino mouse assessed as change in RBC count at 300 mg/kg, po (reference value: 5.43 +/- 0.27 million/mm'3); assay type: organism-based; design: dose 300 mg/kg, route oral; details: in vivo
Mus musculus [19] = test: Toxicity in Swiss albino mouse assessed as change in RBC count at 50 mg/kg, po (reference value: 5.43 +/- 0.27 million/mm'3); assay type: organism-based; design: dose 50 mg/kg, route oral; details: in vivo
Mus musculus [20] = test: Toxicity in Swiss albino mouse assessed as change in total haemoglobin level at 50 mg/kg, po (reference value: 11.39 +/- 0.84 g/dL); assay type: organism-based; design: dose 50 mg/kg, route oral; details: in vivo

## CCOC(=O)/C=C/c1ccc(O)c(/C(=C/c2ccc(O)cc2)C(=O)OCC)c1
Tubulin (Homo sapiens)
  Activity: Active
MDA-MB-231 [1]
  Activity: Active
HEK293
  IC50: 12 µM
MDA-MB-231 [2]
  IC50: 0.45 µM
Mus musculus [3]
  Activity: Non-toxic
Homo sapiens
  Activity: Active
[4]
  MTD: 300 mg/kg
Mus musculus [5]
  Activity: Non-toxic
Mus musculus [6]
  Activity: Non-toxic
Mus musculus [7]
  Activity: Non-toxic
Mus musculus [8]
  Activity: Non-toxic
Mus musculus [9]
  Activity: 0.94 mg/mL
Mus musculus [10]
  Activity: 156.83 mg/dL
Mus musculus [11]
  Activity: 134.38 mg/dL
Mus musculus [12]
  Activity: 147.23 mg/dL
Mus musculus [13]
  Activity: 3.86 g/dL
Mus musculus [14]
  Activity: 2.59 g/dL
Mus musculus [15]
  Activity: 12.52 U/L
Mus musculus [16]
  Activity: 143.89 U/L
Mus musculus [17]
  Activity: 13.76 ×10³ /mm3
Mus musculus [18]
  Activity: 5.11 million/mm3
Mus musculus [19]
  Activity: 5.58 million/mm3
Mus musculus [20]
  Activity: 10.67 g/dL
